The source made the active and inactive calls. No cut-off for these calls is given here.
Tests used:
Plasmodium falciparum [1] = experiment: Antimalarial activity against chloroquine-sensitive Plasmodium falciparum 3D7 assessed as reduction in parasite replication incubated for 72 hrs; details: 3D7, 72 h
BXPC-3 [2] = experiment: Toxicity against human BxPC3 cells at =<40 uM incubated for 72 hrs by resazurin dye reduction assay; type: cell-based; details: bxpc-3, 72 h
Summary of the method: (§1)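 Adherent cancer cells seeded according to growth rate, compound exposure 72 h at 37 °C, 5% CO2, highest concentration 40 μM. Resazurin at 600 μM final, 4 h, fluorescence 530/595 nm. % growth inhibition scaled between >10% DMSO or 20 μM puromycin (100%) and 0.4% DMSO (0%). Triplicate. IC50 by variable-slope nonlinear regression on log dose.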

HEK293 = experiment: Toxicity against human HEK293 cells at =<40 uM incubated for 72 hrs by resazurin dye reduction assay; type: cell-based; details: hek293, 72 h
Summary of the method: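 HEK293 adherent cells, compound exposure 72 h at 37 °C, 5% CO2, highest concentration 40 μM. Supernatant replaced with 10% Presto Blue in DMEM plus 2 mM glutamax, 3 h, fluorescence 530/595 nm. % inhibition scaled between >10% DMSO or 20 μM puromycin (100%) and 0.4% DMSO (0%). Triplicate. IC50 by variable-slope nonlinear regression.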

[3] = Selectivity index, ratio of cytotoxicity against human PANC1 cells to IC50 for chloroquine-sensitive Plasmodium falciparum 3D7; type: toxicity, cell-based, PANC-1; details: read-out: Selectivity Index
[4] = Selectivity index, ratio of cytotoxicity against human BT474 cells to IC50 for chloroquine-sensitive Plasmodium falciparum 3D7; type: toxicity, cell-based, BT-474; details: read-out: Selectivity Index
[5] = Selectivity index, ratio of cytotoxicity against human HEK293 cells to IC50 for chloroquine-sensitive Plasmodium falciparum 3D7; type: toxicity, cell-based; details: read-out: Selectivity Index
BT-474 [6] = experiment: Toxicity against human BT474 cells at =<40 uM incubated for 72 hrs by resazurin dye reduction assay; type: cell-based; details: bt-474, 72 h
Summary of the method: as §1

[7] = Selectivity index, ratio of cytotoxicity against human MCF10A cells to IC50 for chloroquine-sensitive Plasmodium falciparum 3D7; type: toxicity, cell-based, MCF-10A; details: read-out: Selectivity Index
MCF-10A = experiment: Toxicity against human MCF10A cells at =<40 uM incubated for 72 hrs by resazurin dye reduction assay; type: cell-based
Summary of the method: as §1

[8] = Selectivity index, ratio of cytotoxicity against human SU8686 cells to IC50 for chloroquine-sensitive Plasmodium falciparum 3D7; type: toxicity, cell-based; details: read-out: Selectivity Index
[9] = Toxicity against human MDA-M cells at =<40 uM incubated for 72 hrs by resazurin dye reduction assay; type: cell-based
Summary of the method: as §1

[10] = system: Trypanosoma brucei brucei; experiment: Antitrypanosomal activity against Trypanosoma brucei brucei up to 40 uM incubated for 48 hrs by Alamar Blue assay; type: functional, organism-based
Summary of the method: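 T. b. brucei at 2000 cells/mL in HMI-9 with 10% FCS and penicillin/streptomycin, preincubated 24 h. Compound in DMSO prediluted 1:20 in supplemented DMEM, tested up to 40 μM, 48 h at 37 °C, 5% CO2. Alamar Blue added, 2 h under the same conditions then 22 h RT. Fluorescence ex 535/em 590 nm.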

Plasmodium falciparum [11] = experiment: Antimalarial activity against chloroquine-resistant Plasmodium falciparum Dd2 assessed as reduction in parasite replication incubated for 72 hrs; details: Dd2, 72 h
[12] = Selectivity index, ratio of cytotoxicity against human BxPC3 cells to IC50 for chloroquine-sensitive Plasmodium falciparum 3D7; type: toxicity, cell-based, BXPC-3; details: read-out: Selectivity Index
PANC-1 [13] = experiment: Toxicity against human PANC1 cells at =<40 uM incubated for 72 hrs by resazurin dye reduction assay; type: cell-based; details: panc-1, 72 h
Summary of the method: as §1

[14] = Toxicity against human SU8686 cells at =<40 uM incubated for 72 hrs by resazurin dye reduction assay; type: cell-based; details: su.86.86, 72 h
Summary of the method: as §1

[15] = Selectivity index, ratio of cytotoxicity against human MDA-M cells to IC50 for chloroquine-sensitive Plasmodium falciparum 3D7; type: toxicity, cell-based; details: read-out: Selectivity Index
Plasmodium falciparum [16] = experiment: Antimalarial activity against chloroquine-resistant Plasmodium falciparum Dd2 assessed as reduction in parasite replication at 40 uM incubated for 72 hrs
Plasmodium falciparum [17] = experiment: Antimalarial activity against chloroquine-sensitive Plasmodium falciparum 3D7 assessed as reduction in parasite replication at 40 uM incubated for 72 hrs
[18] = Growth inhibition of human SU8686 cells at 20 uM incubated for 72 hrs by resazurin dye reduction assay; type: functional; details: SU.86.86, 72 h, read-out: GI
[19] = Growth inhibition of human HEK293 cells at 20 uM incubated for 72 hrs by resazurin dye reduction assay; type: cell-based; details: read-out: GI
BXPC-3 [20] = experiment: Growth inhibition of human BxPC3 cells at 20 uM incubated for 72 hrs by resazurin dye reduction assay; type: functional; details: BXPC-3, 72 h, read-out: GI
[21] = Growth inhibition of human MCF10A cells at 20 uM incubated for 72 hrs by resazurin dye reduction assay; type: cell-based, MCF-10A; details: read-out: GI
PANC-1 [22] = experiment: Growth inhibition of human PANC1 cells at 20 uM incubated for 72 hrs by resazurin dye reduction assay; type: functional; details: PANC-1, 72 h, read-out: GI
BT-474 [23] = experiment: Growth inhibition of human BT474 cells at 20 uM incubated for 72 hrs by resazurin dye reduction assay; type: functional; details: BT-474, 72 h, read-out: GI
[24] = Growth inhibition of human MDA-M cells at 20 uM incubated for 72 hrs by resazurin dye reduction assay; type: functional; details: read-out: GI

Structure (SMILES)	IC50 (Plasmodium falciparum [1]) [µM]	Activity (BXPC-3 [2])	Activity (HEK293)	Activity (BT-474 [6])	Activity (MCF-10A)	Activity [9]	Activity [10]	Activity (PANC-1 [13])	Activity [14]	also measured
C[C@@H]1CC[C@H]2[C@@H](C)C(=O)O[C@@H]3O[C@@]4(C)CC[C@@H]1[C@]32OO4 [ARTEMISININ]	0.0072	–	–	–	–	–	–	–	–	–
O=C1c2cccc(O)c2C(=O)c2c1ccc(C1(O)c3cccc(O)c3C(=O)c3c(O)cccc31)c2O [ALBOPUNCTATONE]	4.4	Non-toxic	Non-toxic	Non-toxic	Non-toxic	Non-toxic	inactive	Non-toxic	Non-toxic	selectivity ratio [3]: > 9.1; selectivity ratio [4]: > 9.1; selectivity ratio [5]: > 9.1; selectivity ratio [7]: > 9.1; selectivity ratio [8]: > 9.1; IC50 (Plasmodium falciparum [11]): 5.3 µM; selectivity ratio [12]: > 9.1; selectivity ratio [15]: > 9.1
O=C1c2cccc(O)c2C(=O)c2c(O)cccc21 [DANTHRON]	–	Non-toxic	Non-toxic	Non-toxic	Non-toxic	Non-toxic	inactive	Non-toxic	Non-toxic	Activity (Plasmodium falciparum [16]): inactive; Activity (Plasmodium falciparum [17]): inactive
COc1ccc(C[C@H](N)C(=O)N[C@H]2[C@@H](O)[C@H](n3cnc4c(N(C)C)ncnc43)O[C@@H]2CO)cc1 [PUROMYCIN]	0.089	–	–	–	–	–	–	–	–	inhibition of growth at 20 µM [18]: 100%; inhibition at 72 h, 20 µM [19]: 100%; inhibition of growth at 20 µM (BXPC-3 [20]): 100%; inhibition at 72 h, 20 µM [21]: 100%; inhibition of growth at 20 µM (PANC-1 [22]): 100%; inhibition of growth at 20 µM (BT-474 [23]): 100%; inhibition of growth at 20 µM [24]: 100%
